Test results: article PMC8458252 (Circulation. Heart failure, 2021)

Columns and labels:
PDE1 = conditions: cited from earlier work
PDE5 = conditions: cited from earlier work
PDE1C = conditions: read-out: IC50 for PDE1C; cited from earlier work
HFrEF patients [1] = test: Tolerability / adverse events in HFrEF patients; type: in vivo, human
Procedure, shortened: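 In a blinded, placebo-controlled study, stable HFrEF patients on guideline therapy were randomised 3:1 in sequential cohorts. Each received one oral liquid dose (10, 30 or 90 mg) or placebo after an ≥8 h fast. Monitoring ran 5 h post-dose, with a follow-up visit on Day 5 ± 1 (exam, ECG, blood and urine labs). Adverse events were recorded at each visit per protocol.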

[2] = Plasma pharmacokinetics after single oral dose in HFrEF patients; type: in vivo, human
Procedure, shortened: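 After a single oral liquid dose (10, 30 or 90 mg) in fasted HFrEF patients, plasma was drawn pre-dose and at 5, 15, 30, 45, 90 and 120 min on Day 1, and again on Day 5. Parameters: AUC 0–2 h, Cmax, Tmax, lag time. Half-life was estimated from Day 5 levels relative to peak. Data analysed by two-way repeated-measures ANOVA.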

[3] = system: plasma cGMP and cAMP levels; test: Plasma cAMP and cGMP by LC/MS/MS in HFrEF patients; type: in vivo, human; conditions: baseline versus 2 hours after dosing
Procedure, shortened: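 HFrEF patients received one oral dose of test compound (10, 30 or 90 mg) or placebo. Plasma was sampled at baseline and 2 h post-dose and stored frozen. cAMP and cGMP were measured by a validated LC/MS/MS method with quantitation limits of 20 to 5000 […].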

HFrEF patients [4] = test: 12-lead ECG QTc and Holter arrhythmia monitoring in HFrEF patients; type: in vivo, human
Procedure, shortened: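 HFrEF patients fasted ≥8 h took one oral liquid dose of test compound (10, 30 or 90 mg) or placebo, randomised 3:1. 12-lead ECG at baseline, 120 ± 15 min post-dose and Day 5 ± 1. Continuous bedside telemetry plus Holter recording. Holter gave hourly supraventricular and ventricular runs and ectopic-beat burden versus pre-dose.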

HFrEF patients [5] = test: Echo-Doppler hemodynamics, baseline versus 2 hours post-dose, in HFrEF patients; type: in vivo, human
Procedure, shortened: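 Single oral dose (10, 30 or 90 mg, or placebo; randomised 3:1; n=9/dose) in fasted HFrEF patients. Transthoracic 2D Doppler echo at baseline and 120 ± 15 min, read blinded in a core lab. Cuff BP/HR taken at imaging. Outputs: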

HFrEF patients [6] = test: Supine and orthostatic blood pressure and heart rate in HFrEF patients; type: in vivo, human
Procedure, shortened: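 Fasted HFrEF patients were randomised 3:1 to one oral liquid dose (10, 30 or 90 mg) or placebo. Supine BP and HR were taken by automated cuff every 10 min from 30 min pre-dose to 120 min post-dose, then every 30 min to 5 h. Orthostatic readings were taken at 60 ± 5 and 240 ± 15 min and on Day 5, after 1, 3 and 5 min standing. Time course versus placebo by ANCOVA; orthostatic change by ANOVA.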

PDE1A = conditions: read-out: IC50 for PDE1A; cited from earlier work
PDE3 = conditions: cited from earlier work
rats = conditions: cited from earlier work

Compound: CCOC(=O)C1=C[C@]2(CC)CCCN3CCc4c(n1c1ccccc41)[C@@H]32 [vinpocetine, reference compound]
- PDE1 inhibitor potency relative to ITI-214 (less potent) (PDE1): < 10^6

Compound: CN1C(=O)c2c(nn(Cc3ccc(-c4cccc(F)n4)cc3)c2Nc2ccccc2)N2C1=N[C@@H]1CCC[C@@H]12 [ITI-214]
- selectivity for PDE1 over PDE5 (PDE5): 19,000 fold
- IC50 (PDE1C): 35 pM
- feeling hot, share of subjects (HFrEF patients [1]; 27 subjects treated): 7%
- headache, share of subjects (HFrEF patients [1]; 27 subjects treated): 7%
- hypotension, share of subjects (HFrEF patients [1]; 27 subjects treated): 11%
- orthostatic hypotension, share of subjects (HFrEF patients [1]; 27 subjects treated): 11%
- parosmia, share of subjects (HFrEF patients [1]; 27 subjects treated): 15%
- taste disorder, share of subjects (HFrEF patients [1]; 27 subjects treated): 7%
- subjects with mild adverse events (HFrEF patients [1]; all ITI-214 doses): 11 of the 27 subjects
- serious adverse events (HFrEF patients [1]; any time in the study): no serious adverse events
- tolerability (HFrEF patients [1]; single dose): well-tolerated
- drug level as % of peak concentration ([2]; after five days, at each dose): 2-3%
- time at which peak concentration was achieved ([2]; after oral dosing): ≤ 45 min
- half-life ([2]; human, plasma, oral): ~22 h
- Tmax ([2]; human, plasma, po, 90 mg): 0.75 to 1.1 h
- plasma cAMP level [3]: did not significantly change
- plasma cGMP level [3]: did not significantly change
- change in QTc (HFrEF patients [4]; 10 mg, 120 minutes post-dose versus baseline): 1 ± 9 ms
- change in QTc (HFrEF patients [4]; 10 mg, Day 5 versus baseline): -13 ± 17 ms
- change in QTc (HFrEF patients [4]; 30 mg, 120 minutes post-dose versus baseline): -4 ± 18 ms
- change in QTc (HFrEF patients [4]; 30 mg, Day 5 versus baseline): -19 ± 22 ms
- change in QTc (HFrEF patients [4]; 90 mg, 120 minutes post-dose versus baseline): -4 ± 24 ms
- change in QTc (HFrEF patients [4]; 90 mg, Day 5 versus baseline): -16 ± 19 ms
- arrhythmia outcomes (Holter) (HFrEF patients [4]; compared to pre-dosing): no clinical change
- median change in PWRi (mean LV power index) (HFrEF patients [5]; 10 mg, baseline to 120 minutes): 0.018 (IQR 0.122) Watts/mL^2·10^4
- median rise in cardiac output (HFrEF patients [5]; 10 mg, baseline to 120 minutes): 0.717 L/min
- E/E’ (HFrEF patients [5]; 30 mg): small rise
- change in systemic vascular resistance (HFrEF patients [5]; 30 mg, baseline to 120 minutes): −564 dynes·s/cm^−5
- median change in PWRi (mean LV power index) (HFrEF patients [5]; 30 mg, baseline to 120 minutes): 0.143 (IQR 0.154) Watts/mL^2·10^4
- median rise in cardiac output (HFrEF patients [5]; 30 mg, baseline to 120 minutes): 0.830 L/min
- change in systemic vascular resistance (HFrEF patients [5]; 90 mg, baseline to 120 minutes): −370 dynes·s/cm^−5
- median change in PWRi (mean LV power index) (HFrEF patients [5]; 90 mg, baseline to 120 minutes): 0.083 (IQR 0.126) Watts/mL^2·10^4
- median rise in cardiac output (HFrEF patients [5]; 90 mg, baseline to 120 minutes): 0.666 L/min
- percent increase in cardiac output (HFrEF patients [5]; 90 mg, pre versus post dose): 18%
- percent increase in mPWRi (HFrEF patients [5]; 90 mg, pre versus post dose): 33%
- total LV afterload (Ea) (HFrEF patients [5]; all doses): significantly reduced
- end-diastolic volume (HFrEF patients [5]; baseline to 120 minutes): little effect
- isovolumic relaxation time (HFrEF patients [5]; baseline to 120 minutes): little effect
- diastolic BP change (HFrEF patients [6]; over 2 hours post-dose, each dose): declined
- increase in heart rate (HFrEF patients [6]; single oral dose 10-90 mg): 5-9 bpm
- orthostatic SBP changes versus placebo (HFrEF patients [6]; upon standing): No SBP changes were significantly different
- IC50 (PDE1A): 35 pM
- selectivity for PDE1 over PDE3 (PDE3): 94,000 fold
- potency relative to either Lu-compound (more potent) (PDE1; versus LuAF41228 and LuAF58027): > 1000 x

Compound: CCC(CC)Nc1ncnc2c(OC)c(OC)ccc12 [LuAF41228]
- lowering of blood pressure (rats): ≥ 15 mmHg
